Test results: ChEMBL document CHEMBL1123026, “Preparation and antiarthritic and analgesic activity of 4,5-diaryl-2-(substituted thio)-1H-imidazoles and their sulfoxides and sulfones” (1985)

Assays:
Format in all cases: functional
[1] = tested on: Mus musculus; assay: Effective dose by mouse phenyl-p-benzoquinone writhing (PQW)assay after peroral administration; activity value ranges from (0.68-2.89); conditions: po
[2] = tested on: Mus musculus; assay: Effective dose by mouse phenyl-p-benzoquinone writhing (PQW)assay after peroral administration; activity value ranges from (3.2-12.3); conditions: po
Procedure, shortened: (§1)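 Fasted (17-21 h) female white mice, 5-20 per double-blind test, dosed orally with compound suspended in 1% methylcellulose. 0.20 mL aqueous 0.01% phenyl-p-benzoquinone given i.p. 6 min before a 10-min observation for stretching/writhing. ED50 (dose protecting 50% of mice) calculated by the moving-average method.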

[3] = tested on: Mus musculus; assay: Effective dose by mouse phenyl-p-benzoquinone writhing (PQW)assay after peroral administration; activity value ranges from (20.2-79.4); conditions: po; procedure, shortened: as §1
[4] = tested on: Rattus norvegicus; assay: Effective dose determined against rat adjuvant arthritis after peroral administration; conditions: po
Procedure, shortened: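 Male Lewis rats (130-150 g) given 0.1 mL Mycobacterium butyricum adjuvant (5 mg/mL in mineral oil) s.c. into the right hind paw; arthritis developed for 2 weeks. Groups of 10 matched for severity were dosed orally by gavage in PVA-acacia vehicle (10 mL/kg) for 7 days. Uninjected left paw volume was measured the day after the last dose. Percent decrease was calculated vs arthritic and nonarthritic controls. ED50 was read from a visually fitted semilog dose-response line.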

[5] = tested on: Mus musculus; assay: Effective dose by mouse phenyl-p-benzoquinone writhing (PQW)assay after peroral administration; activity value ranges from (20.0-101.0); conditions: po; procedure, shortened: as §1
[6] = tested on: Mus musculus; assay: Effective dose by mouse phenyl-p-benzoquinone writhing (PQW)assay after peroral administration; activity value ranges from (0.23-1.22); conditions: po
[7] = tested on: Mus musculus; assay: Effective dose by mouse phenyl-p-benzoquinone writhing (PQW)assay after peroral administration; activity value ranges from (10.2-45.9); conditions: po; procedure, shortened: as §1
[8] = tested on: Mus musculus; assay: Effective dose determined by mouse phenyl-p-benzoquinone writhing (PQW) assay after peroral administration; conditions: po; procedure, shortened: as §1
[9] = tested on: Rattus norvegicus; assay: Decrease in rat paw volume was evaluated at dose 100 mg/kg
Procedure, shortened: (§2)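 Male Lewis rats (130-150 g) got 0.1 mL adjuvant (heat-killed Mycobacterium butyricum, 5 mg/mL in mineral oil) subplantar in the right hind paw and were left 2 weeks. Groups of 10 matched for severity were dosed orally by gavage (PVA-acacia vehicle, 10 mL/kg) for 7 days. Uninjected left hind paw volume was read the next day. % decrease = (arthritic control − treated)/(arthritic − nonarthritic control) × 100; Student's t-test.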

[10] = tested on: Rattus norvegicus; assay: Decrease in paw volume by the effect of compound at a dose 100 mg/kg; procedure, shortened: as §2
[11] = tested on: Mus musculus; assay: Effective dose by mouse phenyl-p-benzoquinone writhing (PQW)assay after peroral administration; activity value ranges from (2.5 - 8.9); conditions: po; procedure, shortened: as §1
[12] = tested on: Mus musculus; assay: Effective dose by mouse phenyl-p-benzoquinone writhing (PQW)assay after peroral administration; activity value ranges from (0.07-0.50); conditions: po
[13] = tested on: Mus musculus; assay: Effective dose by mouse phenyl-p-benzoquinone writhing (PQW)assay after peroral administration; activity value ranges from (38.0-118.0); conditions: po; procedure, shortened: as §1
[14] = tested on: Mus musculus; assay: Effective dose by mouse phenyl-p-benzoquinone writhing (PQW)assay after peroral administration; 11.4-59.4; conditions: po
[15] = tested on: Mus musculus; assay: Effective dose by mouse phenyl-p-benzoquinone writhing (PQW)assay after peroral administration; activity value ranges from (0.09 - 0.86); conditions: po
[16] = tested on: Mus musculus; assay: Effective dose by mouse phenyl-p-benzoquinone writhing (PQW)assay after peroral administration; activity value ranges from (7.7-33.2); conditions: po; procedure, shortened: as §1
[17] = tested on: Mus musculus; assay: Effective dose by mouse phenyl-p-benzoquinone writhing (PQW)assay after peroral administration; 15.5-103; conditions: po
[18] = tested on: Mus musculus; assay: Effective dose by mouse phenyl-p-benzoquinone writhing (PQW)assay after peroral administration; activity value ranges from (20.0-81.0); conditions: po; procedure, shortened: as §1
[19] = tested on: Mus musculus; assay: Effective dose by mouse phenyl-p-benzoquinone writhing (PQW)assay after peroral administration; activity value ranges from (15.0-77.0); conditions: po; procedure, shortened: as §1
[20] = tested on: Mus musculus; assay: Effective dose by mouse phenyl-p-benzoquinone writhing (PQW)assay after peroral administration; 16.7-121.5; conditions: po
[21] = tested on: Mus musculus; assay: Effective dose by mouse phenyl-p-benzoquinone writhing (PQW)assay after peroral administration; activity value ranges from (4.9-8.7); conditions: po; procedure, shortened: as §1
[22] = tested on: Mus musculus; assay: Effective dose by mouse phenyl-p-benzoquinone writhing (PQW)assay after peroral administration; activity value ranges from (16.2-99); conditions: po; procedure, shortened: as §1
[23] = tested on: Mus musculus; assay: Effective dose by mouse phenyl-p-benzoquinone writhing (PQW)assay after peroral administration; activity value ranges from (0.37-1.52); conditions: po
[24] = tested on: Rattus norvegicus; assay: Decrease in paw volume by the effect of compound at a dose of 80 mg/kg; procedure, shortened: as §2
[25] = tested on: Mus musculus; assay: Effective dose by mouse phenyl-p-benzoquinone writhing (PQW)assay after peroral administration; activity value ranges from (4.8-25.4); conditions: po; procedure, shortened: as §1
[26] = tested on: Mus musculus; assay: Effective dose by mouse phenyl-p-benzoquinone writhing (PQW)assay after peroral administration; 20.6-296.0; conditions: po

O=S(=O)(c1nc(-c2ccc(F)cc2)c(-c2ccc(F)cc2)[nH]1)C(F)F
ED50 [1]: 1.4 mg/kg

O=S(=O)(c1nc(-c2ccc(Cl)cc2)c(-c2ccc(F)cc2)[nH]1)C(F)(F)C(F)F
ED50 [2]: 6.3 mg/kg

COc1ccccc1-c1nc(S(=O)(=O)C(F)(F)C(F)F)[nH]c1-c1ccccc1OC
ED50 [3]: 40 mg/kg
ED50 [4]: > 9 mg/kg

O=S(=O)(c1nc(-c2ccc(Cl)cc2)c(-c2ccc(C(F)(F)F)cc2)[nH]1)C(F)(F)C(F)F
ED50 [5]: 45 mg/kg

COc1ccc(-c2nc(S(=O)(=O)C(F)(F)CF)[nH]c2-c2ccc(OC)cc2)cc1
ED50 [6]: 0.53 mg/kg

O=[N+]([O-])c1ccc(-c2[nH]c(S(=O)(=O)C(F)(F)C(F)F)nc2-c2ccc(F)cc2)cc1
ED50 [7]: 21.6 mg/kg
ED50 [4]: 0.37 mg/kg

CSc1nc(-c2ccccc2)c(-c2ccccc2)[nH]1
ED50 [8]: > 100 mg/kg
Decrease [9]: 20%

C[S+]([O-])c1nc(-c2ccccc2)c(-c2ccccc2)[nH]1 (centres undefined)
ED50 [8]: > 100 mg/kg
Decrease [10]: 33%

[O-][S+](c1nc(-c2ccccc2)c(-c2ccccc2)[nH]1)C(F)(F)C(F)F (centres undefined)
ED50 [11]: 4.7 mg/kg

O=S(=O)(c1nc(-c2ccc(F)cc2)c(-c2ccc(F)cc2)[nH]1)C(F)(F)F
ED50 [12]: 0.19 mg/kg
ED50 [4]: 0.016 mg/kg

COc1cccc(-c2nc(S(=O)(=O)C(F)(F)C(F)F)[nH]c2-c2cccc(OC)c2)c1
ED50 [13]: 67 mg/kg

C=CCSc1nc(-c2ccc(OC)cc2)c(-c2ccc(OC)cc2)[nH]1
ED50 [14]: 26 mg/kg
ED50 [4]: 20 mg/kg

COc1ccc(-c2[nH]c(S(=O)(=O)C(F)(F)C(F)F)nc2-c2ccc(F)cc2)cc1
ED50 [15]: 0.28 mg/kg
ED50 [4]: 1.7 mg/kg

O=S(=O)(c1nc(-c2ccc(Cl)c(Cl)c2)c(-c2ccccc2)[nH]1)C(F)(F)F
ED50 [16]: 16 mg/kg
ED50 [4]: 0.35 mg/kg

CCCSc1nc(-c2ccc(OC)cc2)c(-c2ccc(OC)cc2)[nH]1
ED50 [17]: 40 mg/kg

[O-][S+](c1nc(-c2ccc(F)cc2)c(-c2ccc(F)cc2)[nH]1)C(F)(F)F (centres undefined)
ED50 [18]: 40 mg/kg
ED50 [4]: 0.06 mg/kg

COc1ccc(-c2nc([S+]([O-])CSC)[nH]c2-c2ccc(OC)cc2)cc1 (centres undefined)
ED50 [19]: 34 mg/kg
ED50 [4]: 28 mg/kg

COc1ccc(-c2nc(SC(F)(F)C(F)F)[nH]c2-c2ccc(OC)cc2)cc1
ED50 [20]: 45 mg/kg
ED50 [4]: 4.5 mg/kg

O=S(=O)(c1nc(-c2ccc(Cl)c(Cl)c2)c(-c2ccccc2)[nH]1)C(F)(F)C(F)F
ED50 [21]: 6.5 mg/kg
ED50 [4]: 0.22 mg/kg

CCC[S+]([O-])c1nc(-c2ccc(OC)cc2)c(-c2ccc(OC)cc2)[nH]1 (centres undefined)
ED50 [22]: 40 mg/kg
ED50 [4]: 15 mg/kg

O=S(=O)(c1nc(-c2ccccc2)c(-c2ccccc2)[nH]1)C(F)(F)F
ED50 [23]: 0.75 mg/kg

COc1ccc(-c2nc(S(=O)(=O)CS(C)(=O)=O)[nH]c2-c2ccc(OC)cc2)cc1
ED50 [8]: > 130 mg/kg
Decrease [24]: 43%

O=S(=O)(c1nc(-c2ccc(Cl)cc2)c(-c2ccc(Cl)cc2)[nH]1)C(F)(F)C(F)F
ED50 [25]: 11 mg/kg
ED50 [4]: 0.18 mg/kg

FC(F)Sc1nc(-c2ccc(Cl)cc2)c(-c2ccc(Cl)cc2)[nH]1
ED50 [26]: 78 mg/kg
